Source: PubChem
DDE Tn7 FP inh – DD(E)-Tn7 binding inhibition, primary FP screen; FP displacement of FITC-Tn7 peptide from fibrin DD(E); 0% = median of compound wells per plate; inhibition, % at 8.3 µM; 370,000 tested, 0.13% active;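 active = inhibition above the mean of compounds falling within the control limits plus 3 SD of them, cut at about 14% in these data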;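 note: 0% = plate median of compound wells and 100% = 10 µM Aha-Tn7 peptide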
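Assay system: Fibrin-DD(E) protein isolated from polymerized human fibrin clots; read-out basis: percent inhibition; medium: Tris/NaCl/CaCl2 buffer, pH 7.8; signal: FP measurement; incubation: 10 min plus 3 h, room temperature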
ASAP1 inh – inhibitors of human ASAP1 ArfGAP activity | Q9ULH1 | ASAP1-stimulated ARF1 GTP hydrolysis, GDP FP detection | inhibition, % at 16.5 µM | 360,000 tested, 0.19% active; in the data active = inhibition above about 25%;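 note: 0% = vehicle with enzyme and substrate and 100% = no enzyme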
Target sequence (Q9ULH1 325-724 limits assumed): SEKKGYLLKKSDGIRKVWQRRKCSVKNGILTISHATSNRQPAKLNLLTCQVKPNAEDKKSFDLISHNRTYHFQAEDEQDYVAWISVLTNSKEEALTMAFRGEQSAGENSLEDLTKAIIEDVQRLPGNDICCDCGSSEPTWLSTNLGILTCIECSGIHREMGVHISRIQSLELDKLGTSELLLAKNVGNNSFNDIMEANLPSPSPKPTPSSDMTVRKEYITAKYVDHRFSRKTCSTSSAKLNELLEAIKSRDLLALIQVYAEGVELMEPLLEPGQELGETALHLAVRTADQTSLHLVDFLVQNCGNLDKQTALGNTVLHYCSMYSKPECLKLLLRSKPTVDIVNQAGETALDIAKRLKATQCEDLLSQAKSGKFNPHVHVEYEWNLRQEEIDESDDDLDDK
Tn6 DDE FP – inhibitors of Tn6 peptide binding to human fibrin DD(E) | 370,000 tested, 0.21% active | inhibition, % at 8.3 µM | AID 720509 | P02675 | Fibrin DD(E) TRITC-Tn6 fluorescence polarization displacement;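 active = inhibition above a per-campaign cutoff: mean of compounds within control limits plus 3 SD, cut at about 15% in these data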;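 note: 0% = median of all compound wells on the plate and 100% = blocking peptide control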
ARFGAP1 inhibitor – rat ARFGAP1 inhibition; Arfgap1-stimulated ARF1 GTP hydrolysis, GDP FP detection; inhibition, % at 16.5 µM; 360,000 tested, 0.26% active; AID 651572;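 active = inhibition above a per-plate limit, mean inhibition of low control wells plus 3 SD, cut at about 25% in these data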;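 note: 0% = DMSO wells with enzyme and 100% = wells lacking Arfgap1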
Target sequence (Q62848 1-136 limits assumed): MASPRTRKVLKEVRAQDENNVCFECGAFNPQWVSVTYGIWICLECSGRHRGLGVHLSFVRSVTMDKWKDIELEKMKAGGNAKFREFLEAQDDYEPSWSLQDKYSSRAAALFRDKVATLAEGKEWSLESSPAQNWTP
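Material: truncated rat Arfgap1 GAP domain; Incubation: compound-enzyme preincubation 20 min, reaction 120 min, detection 60 min, 25 °C; Read-out: percent inhibition of Arfgap1-stimulated GTP hydrolysis; Technique: FP, GDP Alexa 633 tracer displaced from anti-GDP antibody, 620/688 nm; Controls: No-Arfgap1 wells (100%) versus DMSO full-reaction wells (0%); Replication: single well per compound.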
DDE Tn7 confirm – confirmation of inhibitors of Tn7 binding to human fibrin DD(E); shares compounds with DDE Tn7 FP inh; FP displacement of TRITC-Tn7 peptide from DD(E); 0% set at plate's compound-well median; inhibition, % at 8.3 µM; 460 tested, 5% active;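 active = inhibition above the campaign cutoff, the mean of compounds within control limits plus 3 SD, cut at about 14% in these data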;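 note: 100% = median FP of high control wells holding Aha-Tn7 inhibitor peptide; displacers lower polarization since freed probe rises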
DDE Tn7 FP ctr – DD(E)-Tn7 binding inhibition, counter-screen; AID 720633; inhibition, % at 8.3 µM; 460 tested, 3% active; shares compounds with DDE Tn7 FP inh; fibrin DD(E), TRITC-Tn7 probe displacement, fluorescence polarization;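 active = inhibition above the cutoff, the mean of compounds lying between the control bounds plus 3 SD of those compounds, cut at about 17% in these data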;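 note: 0% = median of compound sample wells and 100% = excess unlabeled Aha-Tn7 peptide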
Starred values were filed as active, the others as inactive; . = no result shown. In the library only some 0.74% were active in any assay of this set; here they are far more common.

SMILES | DDE Tn7 FP inh | ASAP1 inh | Tn6 DDE FP | ARFGAP1 inhibitor | DDE Tn7 confirm | DDE Tn7 FP ctr
Cc1ccc(NC(=O)C2CC(O)CN2C(=O)OCc2ccccc2)cc1C (stereo unspecified) | 14.7* | -1.9 | 5.3 | 9.4 | 7.4 | 2.9
CC1=C2NC(N)=[N+](Cc3ccc4c(c3)OCO4)CC2NOC1 (stereo unspecified) | 5.4 | . | 7.4 | . | . | .
Cc1cc(NS(=O)(=O)c2ccc(NC(=O)Cc3ccc([N+](=O)[O-])cc3)cc2)no1 | 13.8* | 12.7 | 3.8 | 0.9 | -0.5 | -2.1
CC(=O)Nc1sc2c(c1-c1nc3ccccc3s1)CCCN(C(C)C)C2 | 4.5 | . | -4.8 | . | . | .
COc1ccc(/C=C/C(=O)OCC(=O)NCCCc2ccccc2)cc1OC | 4.4 | 9.8 | -2.8 | 11.1 | . | .
COC(=O)[C@]12C[C@H](CC(=O)N3CCN(C(=O)c4ccco4)CC3)C(=O)N(Cc3ccccc3)C1=C[C@H](COCc1ccccc1)O[C@@H]2C | 0.9 | . | -3.7 | . | . | .
O=C(Cn1nc(C(=O)O)c2ccccc2c1=O)Nc1cc(C(F)(F)F)ccc1-n1cncn1 | 15.3* | -8.8 | 5.0 | 6.5 | -3.3 | -5.9
CCN(CC)CCCNC(=O)c1cc2c(-c3cccc(OC)c3)nn(C)c2s1 | -11.3 | 14.5 | 1.5 | 17.5 | . | .
O=C(C(=Cc1ccccc1)c1ccccc1)c1ccccc1 | 16.1* | -5.9 | 9.8 | -11.6 | 0.4 | -1.3
CC(C)CC1c2[nH]c3ccccc3c2CCN1C(=O)CCC(=O)N(C)C (stereo unspecified) | 15.4* | -5.2 | -0.3 | 3.5 | 2.8 | 2.3
COc1ccccc1NS(=O)(=O)c1cccc(C(=O)NCC(c2ccco2)N(C)C)c1 (stereo unspecified) | 14.4* | -1.7 | 10.4 | 11.2 | -0.8 | 0.1
CCN(C(=O)C(C)N1C(=O)/C(=C/c2ccco2)SC1=S)C1CCS(=O)(=O)C1 (stereo unspecified) | 14.2* | -6.9 | 9.2 | -13.2 | -0.5 | -4.3
COC(=O)C1CN(Cc2ccc(C)cc2)CCS(=O)(=O)N1Cc1cn(Cc2ccc(OC)cc2)nn1 (stereo unspecified) | 1.6 | . | 0.7 | . | . | .
Cc1ccc(CNC(=O)c2ccc(S(=O)(=O)N3CCCCCC3)cc2)cc1 | -0.6 | 12.9 | -6.4 | 3.1 | . | .
COCCNc1nc(NCCOC)c2sc(-c3ccccc3)cc2n1 | 5.3 | 13.5 | -1.3 | 2.1 | . | .
C#CCN(CC=C)Cc1ccc(OC)cc1OC | 2.4 | . | 0.5 | . | . | .
COc1c(Cl)cc(C(=O)NCc2ccco2)cc1Cl | 14.4* | -4.9 | 4.4 | -16.5 | 11.3 | 7.1
CCOC(=O)CNC(=O)CSc1nnc(-c2ccc(C(C)(C)C)cc2)n1-c1ccc(Cl)cc1 | -8.9 | . | 8.4 | . | . | .
Cc1ccc(C(=O)NN2C(=O)/C(=C/c3cn(C)c4ccccc34)SC2=S)cc1 | -4.5 | 1.4 | -1.7 | -1.0 | . | .
CC1=NC(C(F)(F)F)(C(F)(F)F)C2=C(CC(C)(C)CC2=O)N1Cc1ccco1 | 13.9* | -4.7 | -8.5 | 5.3 | 5.5 | 2.9
O=C(Oc1coc(CSc2ncccn2)cc1=O)c1ccc([N+](=O)[O-])cc1 | 3.6 | . | 7.5 | . | . | .
CC(=O)Nc1sc(C)c(C)c1C(=O)OCC(=O)Nc1ccccc1C(F)(F)F | 16.5* | -3.7 | 4.5 | -0.9 | 3.2 | 2.4
CCOC(=O)COc1ccc(C(C)c2ccc(NC(=O)OC(C)(C)C)cc2)cc1 (stereo unspecified) | 5.8 | . | -1.4 | . | . | .
O=S(=O)(c1ccc(SCc2ccc(Br)cc2)nc1)N1CCCCC1 | 13.8* | -9.2 | 3.5 | -0.5 | -5.4 | -9.8
COc1ccc(C(=O)c2no[n+]([O-])c2C(=O)c2ccc(OC)cc2)cc1 | -0.1 | 5.5 | 3.5 | 4.0 | . | .
SMILES | DDE Tn7 FP inh | ASAP1 inh | Tn6 DDE FP | ARFGAP1 inhibitor | DDE Tn7 confirm | DDE Tn7 FP ctr
Oc1ccc(N=Nc2c(O)ccc3ccccc23)cc1 | -0.9 | 3.7 | 2.0 | 8.9 | . | .
COCCNC(=O)COC(=O)c1ccc(S(=O)(=O)N2CCOCC2)cc1 | 16.2* | -10.9 | 0.1 | -4.0 | 2.3 | 3.0
O=C(Cn1nnc(-c2ccc(F)cc2)n1)Nc1ccc2c(c1)OCCO2 | 15.3* | 1.3 | 9.9 | 16.0 | -4.9 | -6.3
C=CCOc1ccc(/C=C/C(=O)OCC(=O)NCCCc2ccccc2)cc1 | 13.8* | -2.4 | -6.5 | -8.1 | 1.1 | 0.2
CCCNC(=O)C1(C)CCCN(C(=O)c2cccnc2Oc2ccccc2)C1 (stereo unspecified) | 14.1* | -8.9 | 6.2 | 3.0 | 4.2 | 6.3
COc1ccc(C(C(=O)N(C)C2CCCC2)N(Cc2ccc(F)cc2)C(=O)c2cc(C)on2)cc1OC (stereo unspecified) | -5.3 | . | 11.3 | . | . | .
CN(C)c1ccc(C=c2c3ccccc3n3c2cc(-c2ccccc2)[n+]3C)cc1 | -0.2 | 9.8 | -14.1 | 1.8 | . | .
c1ccc(Cn2c(SC3CCCCC3)nnc2-c2cccnc2)cc1 | -4.7 | . | 5.5 | . | . | .
CC(C)C(=O)N[C@@H]1c2ccccc2CC[C@@H]1OCc1ccccc1 | 14.3* | -10.9 | 5.3 | 0.2 | -0.5 | -4.0
CCC[C@H]1[C@@H](OC(=O)Oc2ccc([N+](=O)[O-])cc2)CC[C@@]23CCCN2C(=O)CCC[C@@H]13 | 3.8 | . | 1.8 | . | . | .
CCOC(=O)[C@@]12CCC3=C1N(CCC3)C(=O)[C@H](CC(=O)NCCCOC)C2 | 3.5 | . | -11.4 | . | . | .
CCOC(=O)Cn1c(-c2ccccc2)cc(SC)c(C#N)c1=O | 13.9* | -13.2 | -2.7 | -7.7 | 2.9 | -3.5
COC(=O)C1=C(C)N(Cc2cccc(C(F)(F)F)c2)C(=NCc2ccc(C(F)(F)F)cc2)NC1c1ccc(F)cc1 (stereo unspecified) | 5.6 | 4.9 | -1.3 | 19.7 | . | .
COc1cccc(OC)c1C(=O)OCC(=O)NCCCc1ccccc1 | 15.3* | 13.3 | -4.6 | 5.0 | -2.9 | -10.5
COc1ccc(OC)c(NC(=O)C2(C)CCN2Cc2ccc(OC)c3ccccc23)c1 (stereo unspecified) | -2.2 | -11.9 | -3.0 | -8.5 | . | .
O=C(c1ccco1)[C@@H]1[C@@H]2C(=O)N(c3ccc(Br)cc3)C(=O)[C@@H]2C2c3ccccc3C=CN21 (stereo partly specified) | 3.1 | 0.3 | 3.7 | -7.9 | . | .
C/C(=N\N1CCN(Cc2ccc(Cl)cc2)CC1)c1ccc([N+](=O)[O-])cc1 | 15.4* | 3.2 | 4.9 | 2.3 | -4.3 | -6.2
Cc1c(NS(=O)(=O)c2cc([N+](=O)[O-])ccc2Cl)c(=O)n(-c2ccccc2)n1C | 14.1* | -2.2 | 0.5 | 9.2 | -6.4 | -10.3
COc1ccc(/C=N/N2CCN(c3ccc(Cl)cc3)CC2)cc1O | 14.7* | 7.2 | 1.7 | -10.4 | 2.1 | -0.8
CC(=O)Nc1ccc(-c2csc(NCCc3ccccc3)n2)cc1 | 17.2* | 4.1 | 6.5 | 11.5 | 12.0 | 9.0
CC(=O)Nc1ccc(S(=O)(=O)n2nc(-c3ccc(C)cc3)nc2N)cc1 | 14.0* | -3.5 | -4.5 | -11.9 | -0.9 | -4.8
COc1ccc(-c2nc3ccccc3c(=O)n2O)cc1 | -3.1 | -11.9 | -1.6 | 9.9 | . | .
